This is an account of results in PMC6396672 (OncoTargets and therapy, 2019).

The structures appear in SMILES notation. Read-outs that look alike come from different tables or passages of the source.

One data set concerns MHCC97-L cells. The data set can be described thus: MTT assay, cell survival. Particulars: for IC50: MHCC97L. The data set is classed as cell-based. Summed up: (§1)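 Compounds were dissolved in DMSO and diluted in DMEM. Cells were treated at 0.01, 0.03, 0.1, 0.3, 1, 3 and 10 μmol/L, and viability was read by MTT. Inhibition rates were calculated, and IC25, IC50 and ICmax were derived by curve fitting.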

The subject of a further data set is LM-3 cells. Briefly: MTT assay, cell survival. The data set is classed as cell-based. An outline of the steps:
as §1

The test system of a further data set is L-02 cells. The data set can be described thus: MTT assay, cell survival. Format: cell-based. Summed up: as §1
The subject of another data set is MHCC97-H cells. Briefly: MTT assay, cell survival. Format: cell-based. The conditions noted are these: for IC50: Homo sapiens, MHCC97H. An outline of the steps:
as §1

In data set [1] the test system is MDR-related genes in MHCC97-H cells. Briefly: qPCR of MDR-related genes. The data set is classed as cell-based. The conditions noted are these: ARQ-197 at IC25 concentration. An outline of the steps:
(§2)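 Total RNA from treated HCC cells was extracted and reverse transcribed. Target mRNAs were measured by real-time qPCR with gene-specific primers and normalised to β-actin mRNA. EMT targets were E-cadherin, N-cadherin and vimentin; MDR targets were CYP3A4, MDR-1 and UGT1A9.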

Another data set relates to PXR. Particulars: MHCC97-H cells, dose-dependent.
Data set [2] concerns EMT-related genes in MHCC97-H cells. The data set can be described thus: qPCR of EMT-related genes. The data set is classed as cell-based. The conditions noted are these: ARQ-197 at IC25 concentration. Summed up: as §2
For a further data set, the system named is MHCC97-H tumors. Briefly: In vivo antitumor effect, subcutaneous tumor model. The conditions noted are these: nude mice. An outline of the steps:
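Nude (T-cell-deficient) mice, aged 4–6 weeks, were injected subcutaneously with 1×10^6 MHCC97-H cells per animal. Treatment started 3–4 days after injection: sorafenib 2 mg/kg given orally every 2 days, ten doses over 21 days. Mice were then harvested and tumour volumes or weights measured. Inhibition rates were calculated from tumour volume or weight.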

For a further data set, the system named is ETS-1. Briefly: Gene reporter luciferase assay EBS-Luc. Format: cell-based. The conditions noted are these: MHCC97-H cells, dose-dependent.
The test system of another data set is HepG2 cells. The data set can be described thus: MTT assay, cell survival. The conditions noted are these: for IC50: Homo sapiens. The data set is classed as cell-based. Summed up: as §1
Data set [3] can be described thus: Clearance of sorafenib in cultured cells by LC-MS/MS. The data set is classed as in vitro ADME. Particulars: human, MHCC97-H cells (cultured HCC cells), Half-life of sorafenib (t1/2). An outline of the steps: (§3)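 Cultured human HCC cells (with or without the co-treatment or siRNA named in the line) were exposed to sorafenib at 1 μmol/L for 12 hours, then harvested at set time points. Samples were extracted with acetonitrile, and the remaining sorafenib was quantified by LC-MS/MS. Half-life (t1/2) was calculated from the decline over time.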

Test in data set [4]: as above
Format: in vitro ADME. The conditions noted are these: human, LM-3 cells (cultured HCC cells), Half-life of sorafenib (t1/2), LM-3 cultured cells. An outline of the steps: as §3

A further data set deals with subcutaneous LM-3 tumors. Briefly: Clearance of sorafenib in subcutaneous tumor by LC-MS/MS. The data set is classed as in vivo, nude mice. The conditions noted are these: LM-3 subcutaneous tumor, ETS-1 siRNA. Summed up:
(§4)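 Nude mice (T-cell deficient, 4–6 weeks) carried subcutaneous tumours grown from injected HCC cells; siRNA sequences were described in earlier work. Sorafenib solution was injected into the tumours, and tissue was harvested at set time points. Samples were extracted with acetonitrile, and residual sorafenib was quantified by LC-MS/MS. t1/2 was obtained by curve fitting.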

Data set [5] has as its system subcutaneous MHCC97-H tumors. The description is as above. Particulars: PXR siRNA +siRNA. The data set is classed as in vivo, nude mice. Summed up:
as §4

A short description of data set [6]: Clearance of sorafenib in cultured cells by LC-MS/MS. The data set is classed as in vitro ADME. Particulars: human, MHCC97-L cells (cultured HCC cells), Half-life of sorafenib (t1/2). An outline of the steps:
as §3

Test in data set [7]: as above
The data set is classed as in vitro ADME. The conditions noted are these: human, HepG2 cells (cultured HCC cells), Half-life of sorafenib (t1/2). An outline of the steps: as §3

Consider `O=C1NC(=O)[C@@H](c2cn3c4c(cccc24)CCC3)[C@@H]1c1c[nH]c2ccccc12` [ARQ-197], for which the IC25 values in the data set on MHCC97-L cells (MHCC97-L, MTT) came to 1290 ± 520 nM; in the data set on LM-3 cells (LM-3, MTT) it was 80 ± 20 nM; with L-02 cells (L-02, MTT), 3440 ± 240 nM; with MHCC97-H cells (MHCC97-H, MTT), 90 ± 10 nM; in the data set with HepG2 cells (HepG2, MTT) it was 230 ± 70 nM. For the same compound, the IC50 came to 4630 ± 930 nM in the data set on MHCC97-L cells (read-out: IC50 values, MHCC97-L, MTT); 670 ± 160 nM in the data set with LM-3 cells (LM3, read-out: IC50 values, LM-3, MTT); 7590 ± 780 nM in the data set on L-02 cells (Homo sapiens, L02, read-out: IC50 values); 760 ± 220 nM in the data set on MHCC97-H cells (read-out: IC50 values, MHCC97-H, MTT); 1990 ± 470 nM with HepG2 cells (HepG2, read-out: IC50 values, HepG2, MTT). In addition, the “ICmax values (maximum action concentration)” value was 4.62 ± 0.80 µmol/L in the data set with LM-3 cells (LM-3, MTT); 3.56 ± 0.65 µmol/L in the data set on MHCC97-H cells (MHCC97-H, MTT); 9.55 ± 0.57 µmol/L in the data set on HepG2 cells (HepG2, MTT). Also, the “expression of Cyp3a4 (mRNA)” value in data set [1] is given as “decreased”. Moreover, the “expression of Mdr-1 (mRNA)” value in data set [1] is listed as “decreased”. Besides, in data set [1], the “expression of Ugt1a9 (mRNA)” value is on record as “decreased”. In the data set with PXR, the “luciferase activity of DR3-Luc reporter” value is reported as “inhibited”. Moreover, the “expression of E-cadherin (mRNA)” value in data set [2] is on record as “enhanced”. Further, in [2], the “expression of N-cadherin (mRNA)” value is “decreased”. Moreover, the “expression of vimentin (mRNA)” value in data set [2] is recorded as “decreased”. Also, the “effect of ARQ-197 on the antitumor effect of sorafenib in vivo” value in the data set with MHCC97-H tumors (3 mg/kg ARQ-197 + 2 mg/kg sorafenib compared to sorafenib alone, MHCC97-H tumors) is on record as “significantly enhanced the antitumor effect of sorafenib”. Moreover, the “subcutaneous growth of MHCC97-H tumors” value in the data set with MHCC97-H tumors (3 mg/kg ARQ-197, oral, compared to vehicle controls) is “inhibited the subcutaneous growth of MHCC97-H tumors”. Also, the “luciferase activity of EBS-Luc reporter” value with ETS-1 is on record as “inhibited”.
As to `CNC(=O)c1cc(Oc2ccc(NC(=O)Nc3ccc(Cl)c(C(F)(F)F)c3)cc2)ccn1` [sorafenib], the IC50 was determined as 970 ± 390 nM with MHCC97-L cells (read-out: IC50 values of sorafenib, MHCC97-L, ARQ-197); 2730 ± 400 nM in the data set with MHCC97-L cells (read-out: IC50 values of sorafenib, MHCC97-L, solvent control); 1290 ± 250 nM with LM-3 cells (LM3, read-out: IC50 values of sorafenib, LM-3, solvent control); 1390 ± 460 nM with MHCC97-H cells (read-out: IC50 values of sorafenib, MHCC97-H, solvent control); 1680 ± 420 nM with HepG2 cells (HepG2, read-out: IC50 values of sorafenib, HepG2, solvent control). Further, the half-life at 1 μmol/L was 13.6 ± 0.65 h in data set [3] (ARQ-197); 13.8 ± 0.84 h in data set [3] (ETS-1 siRNA); 13.5 ± 0.23 h in [3] (ETS-1 siRNA +ARQ-197); 17.7 ± 0.91 h in data set [3] (PXR siRNA); 17.6 ± 0.88 h in [3] (PXR siRNA +siRNA); 9.08 ± 0.43 h in data set [3] (solvent control). Further, the half-life at 1 μmol/L was 14.4 ± 0.67 h in data set [4] (ARQ-197); 15.6 ± 0.46 h in [4] (ETS-1 siRNA); 15.2 ± 0.18 h in data set [4] (ETS-1 siRNA +ARQ-197); 18 ± 0.25 h in data set [4] (PXR siRNA); 18.4 ± 0.67 h in data set [4] (PXR siRNA +siRNA); 9.93 ± 0.57 h in data set [4] (solvent control). The half-life at 1 μmol/L in [6] (ARQ-197) is 12.6 ± 0.18 h; in [6] (solvent control), 10.2 ± 0.51 h; in data set [7] (ARQ-197), 12.5 ± 0.62 h; in data set [7] (solvent control), 9.62 ± 0.82 h. Moreover, the “Half-life of sorafenib (t1/2)” value in the data set on subcutaneous LM-3 tumors is 39.45 ± 0.74 h; in [5], 40.13 ± 0.83 h.
